In ChEMBL document CHEMBL4513216, “Probing the Open Global Health Chemical Diversity Library for Multistage-Active Starting Points for Next-Generation Antimalarials” (ACS Infect Dis, 2020):

test: Toxicity liver stage against HepG2, at 10uM; format: cell-based; design: test concentration 10 uM, cell line HepG2-A16-CD81EGFP; details: human, HepG2-A16-CD81EGFP cells; read-out: INHIBITION
How it was run: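 Uninfected HepG2-A16-CD81EGFP cells, 3 × 10^3 per well, 1536-well, plated on prespotted compound at 10 μM final, parasite-free screening media added to match infected plates; puromycin 10 μM positive, DMSO 0.5% negative; run in parallel with 48 h PbLuc assay at 37 °C, 5% CO2; viability by CellTiter-Glo luminescence, normalized to controls.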

In order of falling cytotoxicity at 10 µM:
1. Cc1nc(CSc2nc(=O)ccn2C(C)C)cs1  16.4%
2. CC(C)Nc1cc(N2CCC(n3cc(CCO)nn3)CC2)ncn1  16.3%
3. CN1C(=N)NC(=O)/C1=C\c1ccc(-c2ccc(F)cc2)o1  13.5%
4. COc1cccc(NC(C(N)=O)c2ccc(Br)cc2)c1 (stereo not given)  11.3%
5. CCn1cc(S(=O)(=O)NC(CO)Cc2c[nH]c3ccccc23)cn1 (stereo not given)  10.8%
6. Cc1cccc(CN2CCC(NS(C)(=O)=O)CC2)n1  9.87%
7. c1cnc2nc(C3CCNCC3)[nH]c2c1  9.57%
8. NC(=O)C(NC(=O)CSCc1ccc(Cl)s1)c1ccccc1 (stereo not given)  9.12%
9. CC(C)n1c(=O)c2sccc2n(CC(=O)Nc2cccc(Cl)c2)c1=O  8.93%
10. Cc1cc(Br)ccc1CNC(=O)C1(O)CCSCC1  8.88%
11. CSC1(CNC(=O)N(C)Cc2ccc(Cl)s2)CCOCC1  8.08%
12. O=C(CCn1nc(C(F)(F)F)c(Cl)c1C1CC1)NN1CCOCC1  7.69%
13. O=S1(=O)COCCN1Cc1ccc(F)c(C(F)(F)F)c1  7.52%
14. CS(=O)(=O)c1nccn1Cc1ccc(C(N)=O)cc1  6.77%
15. O=C1CC2(CCSC2)C(=O)N1CCCc1ccccc1 (stereo not given)  6.43%
16. Cc1cc(C)n(C2CCN(S(=O)(=O)N3CCC(C)CC3)CC2)n1  6.36%
17. Cc1ncc(C(=O)N2CCC(C(=O)NC3CCCC3)C2)c(C)n1 (stereo not given)  6.3%
18. CNC(=O)[C@@]12CCO[C@@H]1CCN(Cc1scnc1C)C2  6.12%
19. CN(C)CCNC(=O)CC1CCN(c2cccnn2)CC1  6.04%
20. CCC(=O)N1CCC(c2nc(C)ncc2-c2ccncc2)CC1  6.04%
21. N#Cc1ccccc1OCCN1CCCC(c2noc(C3CC3)n2)C1 (stereo not given)  5.87%
22. COc1ccc(CN2CCCC3(CC2)CNC(=O)O3)cc1OC (stereo not given)  5.75%
23. Cc1nc(N2CCOCC2)nc(C)c1NC(=O)COc1ccccc1  4.17%
24. Cc1nc(CN2CCN(S(=O)(=O)N3CCCCC3)CC2)oc1C  3.64%
25. CCc1cnc(N2Cc3cnc(C(C)(C)C)nc3C2)nc1  3.51%
26. O=C(Cc1cnc(-c2c(Cl)cccc2Cl)s1)N1CCOCC1  3.29%
27. COC(=O)CCC(=O)N(C/C=C/c1ccccc1)CCO  3.28%
28. c1cc(CCNc2ccc(CC3CCNC3)cn2)ccn1 (stereo not given)  3.09%
29. N#Cc1c(CN2CCCCC2Cn2cncn2)cn2ccccc12 (stereo not given)  3.06%
30. Cc1ccc2c(c1)N(C(=O)c1cc[nH]c(=O)c1)CC(C)O2 (stereo not given)  2.71%
31. COCCN1CCn2c(nc3cc(C(=O)NC(C)C)ccc32)C1  2.38%
32. O=S1(=O)NCC2(CCCN(Cc3ccccn3)C2)Oc2ncccc21 (stereo not given)  2.22%
33. CCN1CCC(NC(=O)CN2CCCC2Cn2cccn2)CC1 (stereo not given)  1.98%
34. CCc1nc(C2CCCN2C(=O)c2nc(C)n3ccccc23)no1 (stereo not given)  1.85%
35. NC(=O)CN1CC2(CCC1=O)CCN(Cc1ccccc1F)CC2  1.81%
36. NC(=O)N1CC2(CCNCC2)c2cc(Cl)ccc21  1.79%
37. CCc1cc(N(C)CCCO)n2nccc2n1  1.77%
38. COc1ccc(NC(=O)Cn2nc(C)ccc2=O)cc1OC  1.57%
39. COCCNC(=O)NC1(c2nc(C)no2)CCCCC1  1.56%
40. Cc1cc(C(=O)N2CCc3nnc(N(C)C)cc3C2)c(C)n1C1CC1  1.56%
41. O=C(C1CCOCC1)N1CCOCC(Cc2ncccn2)C1 (stereo not given)  1.38%
42. Cc1cnn(C2CCCN(C(=O)c3sccc3C#N)C2)c1 (stereo not given)  0.736%
43. CC(C)CCS(=O)(=O)CC(=O)N1CCCC1c1cnn(C)c1 (stereo not given)  0.528%
44. COc1c(C2CCCN2C(=O)c2c(C)noc2C)c(C)nn1C (stereo not given)  0.471%
45. COCc1nnc(C(=O)N(C)Cc2ccc(OC)cc2)o1  -0.164%
46. CCC(O)Cn1nc(CCSC)nc1-c1ccc2c(c1)OCCO2 (stereo not given)  -0.268%
47. CCCC(O)CN1CC(C)(C)CN(C(=O)c2ccccc2)CC1=O (stereo not given)  -0.295%
48. N#Cc1ccc(OCCN2CCc3c(ncn3C3CC3)C2)cc1  -0.318%
49. COCCC(=O)Nc1nc2c(OC)cc(F)cc2s1  -0.327%
50. CC(C)NC(=O)C1CN(C(=O)c2ccco2)CC12CCOCC2 (stereo not given)  -0.516%
51. Clc1cccc(Cl)c1CN(CCCN1CCOCC1)Cc1cccnc1  -0.52%
52. COc1ccc(CN2CC(O)CN(C(=O)CC(C)C)CC2=O)cc1 (stereo not given)  -0.634%
53. CS(=O)(=O)N1CCC2(CC1)CC(CC(=O)N1CCCC1)c1ccccc12 (stereo not given)  -0.748%
54. Cc1ccc(C(=O)NS(=O)(=O)c2c(Cl)cccc2Cl)c(=O)[nH]1  -0.855%
55. CN(C)C(=O)Cc1nc(CN2CCCCC2Cn2cncn2)cs1 (stereo not given)  -0.868%
56. CCc1ccc(CN2CCNC(C(=O)N3CCN(C)CC3)C2)o1 (stereo not given)  -0.891%
57. CNc1nc(CNC(=O)Nc2ccccc2C(F)(F)F)cs1  -0.896%
58. c1ncn(CC2CCCCN2Cc2noc(C3CC3)n2)n1 (stereo not given)  -0.935%
59. Fc1ccc(OCCCN2CCOC(Cn3cncn3)C2)cc1 (stereo not given)  -1.03%
60. N#Cc1ccc(CN2CCCCC2Cn2cncn2)cc1 (stereo not given)  -1.05%
61. CC(C)CC1(C(=O)NCCc2nncn2C2CC2)CCC1  -1.06%
62. Cc1csc(CN(CC2CCCO2)C(=O)c2ccc(C)nc2C)n1 (stereo not given)  -1.19%
63. O=C(Nc1ccccn1)C1=NN(c2ccccc2)C(=O)CN1  -1.53%
64. CCOc1cc(C)nc(N2CCN(C(=O)c3cc(C)on3)CC2)n1  -1.61%
65. CC(C)C(=O)NCc1cccc(N2CCCCC2=O)c1  -1.73%
66. Cc1cnn(CC2CN(c3ncnc4[nH]ccc34)CCO2)c1 (stereo not given)  -1.91%
67. c1cncc(CN2CC(Cc3nccc4cc[nH]c34)C2)c1  -2.26%
68. COc1c(C2CCCN2CC(=O)Nc2cccnc2)c(C)nn1C (stereo not given)  -2.39%
69. CNC(=O)CC1c2cccnc2C(=O)N1Cc1ccccc1 (stereo not given)  -2.51%
70. CN(Cc1ccc(F)cc1F)CC(C)(CO)CO  -2.52%
71. CN1N=C(C(=O)N(Cc2ccco2)C2CC2)CCC1=O  -2.62%
72. c1cc(C2CCN(Cc3ccc4c(c3)OCO4)CC2)ccn1  -2.98%
73. CC(C)(C)CC(=O)NCC(=O)NS(=O)(=O)c1cccnc1  -3.13%
74. Cc1noc(NCc2cn(C)nc2-c2ccncc2)n1  -3.48%
75. CCCc1cc(C(=O)N[C@@H]2CC[C@@H](N3CCOCC3)[C@@H]2O)no1  -3.59%
76. COc1cc(F)ccc1NC(=O)NCCNC(=O)OC(C)(C)C  -3.97%
77. Cc1cc(NC(=O)C2CCN(c3nnc(C)c(C)c3C#N)CC2)no1  -4.11%
78. COc1ccccc1OCCNCCn1cccn1  -4.53%
79. CCc1cc(NC(=O)C2CCCN(C(=O)NCC(C)C)C2)[nH]n1 (stereo not given)  -4.56%
80. Cc1ccccc1-n1cc(C2=CCN(CCN3CCOCC3)CC2)cn1  -5.06%
81. CC(C)(CN)NS(=O)(=O)c1cccc(F)c1F  -5.7%
82. Cc1c(CN2CCCC(C(=O)CCc3ccccc3)C2)cc(C#N)n1C (stereo not given)  -5.76%
83. COc1cc(Cl)ccc1C(=O)N1CCCC(n2nc(C)nc2C)C1 (stereo not given)  -5.8%
84. Cc1cnn(CC(C)NCc2csc(-c3cccs3)n2)c1 (stereo not given)  -5.8%
85. CCCn1nccc1-c1nccnc1CC1CCN(C(C)=O)CC1  -6.15%
86. CCc1c(C(=O)NC2CCS(=O)(=O)C2)cnn1-c1ccc(F)cc1 (stereo not given)  -6.31%
87. CC(=O)N1CCC(NC(C)c2cnn(-c3ccc(F)cc3F)c2C)CC1 (stereo not given)  -6.4%
88. CC(=O)NCCC(=O)NCc1cc(Br)ccc1OC(F)F  -6.47%
89. Cc1cccc(CN(C(=O)NCc2ccccn2)C2CC2)c1  -6.73%
90. CN(Cc1ccon1)CC1CCOc2ccccc2C1 (stereo not given)  -6.95%
91. CNc1snc(C)c1C(=O)N1CCCC(n2nc(C)nc2C)C1 (stereo not given)  -7%
92. Cc1nc(C2CCCN(C(=O)c3c(C)nn4cccnc34)C2)no1 (stereo not given)  -7.62%
93. CCCc1nc(C)c(C(=O)NC2CCN(C3CC3)C2)s1 (stereo not given)  -7.82%
94. CCc1nc(C2CCCN2CC(=O)Nc2cc(C)nn2C)no1 (stereo not given)  -7.82%
95. Cc1nn(C)c(C)c1CN(CCO)C(=O)C1COc2ccccc2C1 (stereo not given)  -8.07%
96. CSCC(=O)NCc1cc(Br)ccc1OC(F)F  -8.22%
97. Cn1cc(C2CCCN2CCC(=O)N2CCc3sccc3C2)cn1 (stereo not given)  -8.25%
98. c1cc(CN2CCOC3(CCCC3)C2)no1  -8.29%
99. c1ccc(Cc2nnc(CN3CCOC(Cn4cccn4)C3)o2)cc1 (stereo not given)  -8.48%
100. Cc1cn2c(CN(C)C(=O)c3cccnc3O)c(C)nc2s1  -8.59%
101. Cc1cc(NC(=O)CN2CCN(c3nccs3)C(C)C2)no1 (stereo not given)  -9.66%
102. O=C(c1cccnc1)N1C[C@H]2CC[C@@H](C1)N(Cc1cc(F)ccc1F)C2  -10.2%
103. Cc1nc(CC(=O)N2CCCC2Cn2cccn2)cs1 (stereo not given)  -11.2%
104. CC(C)c1nn(C)c(N(C)C)c1CNCc1cccc2cccnc12  -11.2%
105. Cn1cc(NC(=O)N2CCC(CN3CCCC3)CC2)ccc1=O  -11.5%
106. Cc1cc(CN2CCC(N(C)Cc3nnc(C4CC4)n3C)C2)on1 (stereo not given)  -11.6%
107. CCn1ccnc1CN(C)c1nc(-c2ccc(Cl)cc2)nc2c1CNC2  -12.7%
108. CC(c1c(F)cccc1F)N1CCN(Cc2nccn2C)CC1 (stereo not given)  -13.6%
109. CCc1nnc2n1CCN(C(=O)c1ccnc(N(C)C)c1)C2  -21%
110. COCCOc1ccccc1C(=O)N1CCCC(c2cc(C)[nH]n2)C1 (stereo not given)  -22.6%
111. CCc1nnc2n1CCN(Cc1csc(Cc3ccccc3)n1)C2  -25%
112. Cc1nn2cccnc2c1C(=O)NCc1ccnc(OCC2CC2)c1  -41.6%
113. Cn1ncc2c(N3CCCC(C)(O)C3)nc(C(C)(C)C)nc21 (stereo not given)  -43.6%
114. c1cnc(NCc2cncc3c2CCN(Cc2ccoc2)C3)nc1  -70.9%
115. Cc1ccc(C(=O)N2C[C@@H]3CCN(c4cccnc4)C[C@@H]3C2)cn1  -75.9%
